Measurements taken from publication PMC8500343 (Pharmacology Research & Perspectives, 2021).
“And” between values parts separate entries of the source, which are not always exact repeats. Equal values may be shown once. Read-outs that look alike come from different tables or passages of the source.

How the values were obtained:
[1] = Bioequivalence part; assay type: in vivo, human (healthy adult subjects); details: for Geometric means ratio, AUC0–last / Geometric means ratio, AUC0–∞ / Geometric means ratio, C max: Group 1, FDC vs. free combination, Treatment A/B, fasted; for t 1/2 / AUC(0-t) / AUC(0-inf): mean (SD); for CVw (intrasubject coefficient of variation), AUC0–last / CVw (intrasubject coefficient of variation), AUC0–∞ / CVw (intrasubject coefficient of variation), C max: Group 1, Treatment A/B; for AUC(0-t): AUC0–last; for AUC(0-inf): AUC0–∞
In short: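 Single-centre, open-label, randomized two-period crossover in healthy adult men and women. Single oral doses were given after an overnight fast of at least 10 h: fixed-dose tablet (10/40 mg) versus 10 mg macitentan plus 40 mg Canadian-sourced tadalafil tablets. Plasma was sampled predose to 216 h and assayed by LC-MS/MS. Noncompartmental PK gave GMR 90% CIs against 80.00–125.00 limits and intrasubject CV.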

[2] = Food effect part; assay type: in vivo, human (healthy adult subjects); details: for Geometric means ratio, AUC0–last / Geometric means ratio, AUC0–∞ / Geometric means ratio, C max: Treatment C/D; for mean C max higher under fed (test) compared with fasted (reference) conditions / t 1/2 / AUC(0-t) / AUC(0-inf): Group 2, FDC; for mean C max higher under fed (test) compared with fasted (reference) conditions: arithmetic means; for CVw (intrasubject coefficient of variation), AUC0–last / CVw (intrasubject coefficient of variation), AUC0–∞ / CVw (intrasubject coefficient of variation), C max: Group 2, Treatment C/D; for AUC(0-t): AUC0–last; for AUC(0-inf): AUC0–∞
In short: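 Healthy adults in a randomized two-way crossover, sequence C-D or D-C. Single oral fixed-dose tablet (10/40 mg) was given fed or fasted; both arms fasted overnight for at least 10 h. Fed dosing followed a high-fat, high-calorie breakfast per FDA guidance, eaten within 30 min. Plasma was sampled predose to 216 h and assayed by LC-MS/MS. Noncompartmental PK gave GMR 90% CIs against 80.00–125.00 limits.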

[3] = Stability in plasma samples; assay type: in vitro ADME, human
[4] = no reference given; cited from earlier work
[5] = cited from earlier work
[6] = Group 1, FDC, fasted (Treatment A)
[7] = Group 1, free combination, fasted (Treatment B)
[8] = both, human, plasma, oral, Group 1, FDC, fasted (Treatment A)
[9] = both, human, plasma, oral, Group 1, free combination, fasted (Treatment B)
[10] = fasted (Treatment D), mean (SD)
[11] = both, human, plasma, oral, fasted (Treatment D), mean (SD)
[12] = both, human, plasma, oral, fed (Treatment C), mean (SD)
[13] = in the presence of macitentan and metabolite

## CN1CC(=O)N2[C@H](c3ccc4c(c3)OCO4)c3[nH]c4ccccc4c3C[C@@H]2C1=O [Tadalafil]
[1]
  Geometric means ratio, AUC0–last: 98.87%
  Geometric means ratio, AUC0–∞: 98.82%
  Geometric means ratio, C max: 88.30%
  CVw (intrasubject coefficient of variation), AUC0–last: 11.3%
  CVw (intrasubject coefficient of variation), AUC0–∞: 11.3%
  CVw (intrasubject coefficient of variation), C max: 16.1%
[1]; [6]
  t 1/2: 22.8 (7.76) h
[1]; [7]
  t 1/2: 22.7 (7.26) h
[1]; both, human, plasma, oral
  Tmax: 2.5 h
[1]; [8]
  AUC(0-t): 20.6 µg·h/mL
  AUC(0-inf): 20.7 µg·h/mL
[1]; [9]
  AUC(0-t): 20.8 µg·h/mL
  AUC(0-inf): 20.9 µg·h/mL
[2]; FDC under fasting conditions
  intersubject variability in C max: 34.0%
[2]; Group 2, FDC fed vs. fasted
  C max geometric means ratio, test higher compared to reference: 45% and 44.97%
  Geometric means ratio, AUC0–last: 111.07%
  Geometric means ratio, AUC0–∞: 111.04%
  Geometric means ratio, C max: 144.97%
[2]
  mean C max higher under fed (test) compared with fasted (reference) conditions: approximately 42.5%
  CVw (intrasubject coefficient of variation), AUC0–last: 9.9%
  CVw (intrasubject coefficient of variation), AUC0–∞: 9.9%
  CVw (intrasubject coefficient of variation), C max: 17.7%
[2]; [10]
  t 1/2: 23.4 (6.64) h
[2]; both, human, plasma, oral
  Tmax: 2.5 h
  half-life: 24.5 h
[2]; [11]
  AUC(0-t): 19.7 µg·h/mL
  AUC(0-inf): 19.9 µg·h/mL
[2]; [12]
  AUC(0-t): 22.3 µg·h/mL
  AUC(0-inf): 22.5 µg·h/mL
[2]; both, human, plasma, oral, geometric mean of tadalafil C max under fed conditions, FDC formulation, fed
  Cmax: 0.666 µg/mL
[2]; fed conditions, 666 ng/ml vs. 586 ng/ml (ref 21)
  ratio of geometric mean tadalafil C max, FDC formulation vs. tadalafil: 1.14
[3]; [13]
  stability in plasma samples at room temperature: at least 24 h
  stability in plasma samples at −20 and −70℃: 127 days
  stability in plasma samples, freeze/thaw cycles: 5 freeze/thaw cycles
[4]
  biopharmaceutical classification system (BCS) class: 2
[5]; tadalafil alone, fed
  geometric mean of tadalafil C max under fed conditions: 0.586 µg/mL
[5]; tadalafil in a fasted state, another study
  C max: 0.614 µg/mL

## NS(=O)(=O)Nc1ncnc(OCCOc2ncc(Br)cn2)c1-c1ccc(Br)cc1 [Aprocitentan]
[1]; [6]
  t 1/2: 50.7 (9.99) h
[1]; [7]
  t 1/2: 49.4 (6.92) h
[1]; [8]
  AUC(0-t): 20.9 µg·h/mL
  AUC(0-inf): 22.6 µg·h/mL
[1]; [9]
  AUC(0-t): 20.8 µg·h/mL
  AUC(0-inf): 22.5 µg·h/mL
[2]; Group 2, FDC 10/40 mg, fasted (Treatment D), mean (SD)
  C max: 165 (29.3) ng/ml
[2]; Group 2, FDC fed vs. fasted
  90% CI of GMRs for all 3 PK parameters versus equivalence limits: within the equivalence limits
  Geometric means ratio, AUC0–last: 104.50%
  Geometric means ratio, AUC0–∞: 103.98%
  Geometric means ratio, C max: 107.25%
[2]; [10]
  t 1/2: 49.7 (7.63) h
[2]; fed (Treatment C), mean (SD)
  t 1/2: 49.4 (6.02) h
[2]
  CVw (intrasubject coefficient of variation), AUC0–last: 7.2%
  CVw (intrasubject coefficient of variation), AUC0–∞: 7.0%
  CVw (intrasubject coefficient of variation), C max: 7.4%
[2]; [12]
  AUC(0-t): 18.9 µg·h/mL
  AUC(0-inf): 20.3 µg·h/mL
[2]; [11]
  AUC(0-inf): 19.5 µg·h/mL
[3]; in the presence of tadalafil
  stability in plasma samples at room temperature: at least 26 h
  stability in plasma samples, freeze/thaw cycles: 5 freeze/thaw cycles

## CCCNS(=O)(=O)Nc1ncnc(OCCOc2ncc(Br)cn2)c1-c1ccc(Br)cc1 [Macitentan]
[1]
  Geometric means ratio, AUC0–last: 100.96%
  Geometric means ratio, AUC0–∞: 100.66%
  Geometric means ratio, C max: 101.49%
  CVw (intrasubject coefficient of variation), AUC0–last: 9.6%
  CVw (intrasubject coefficient of variation), AUC0–∞: 9.5%
  CVw (intrasubject coefficient of variation), C max: 11.2%
[1]; [6]
  t 1/2: 13.9 (2.87) h
[1]; Group 1, free combination, fasted (Treatment B), median (range)
  Tmax: 10.0 (3.55–12.0) h
[1]; both, human, plasma, oral
  Tmax: 10 h
  half-life: 14.6 h
[1]; [8]
  AUC(0-t): 5.85 µg·h/mL
  AUC(0-inf): 5.93 µg·h/mL
[1]; [9]
  AUC(0-t): 5.8 µg·h/mL
  AUC(0-inf): 5.9 µg·h/mL
[2]; Group 2, FDC fed vs. fasted
  90% CI for the GMR of C max versus equivalence limits (80.00% to 125.00%): outside the equivalence limits
  C max geometric means ratio, test higher compared to reference: 16.10%
  Geometric means ratio, AUC0–last: 102.32%
  Geometric means ratio, AUC0–∞: 102.13%
  Geometric means ratio, C max: 116.10%
[2]
  mean C max higher under fed (test) compared with fasted (reference) conditions: approximately 15.9%
  CVw (intrasubject coefficient of variation), AUC0–last: 6.6%
  CVw (intrasubject coefficient of variation), AUC0–∞: 6.4%
  CVw (intrasubject coefficient of variation), C max: 12.4%
[2]; fed (Treatment C), mean (SD)
  t 1/2: 14.1 (2.50) h
[2]; both, human, plasma, oral
  Tmax: 10 h
  half-life: 15.5 h
[2]; [11]
  AUC(0-t): 6.22 µg·h/mL
  AUC(0-inf): 6.34 µg·h/mL
[2]; [12]
  AUC(0-t): 6.43 µg·h/mL
  AUC(0-inf): 6.54 µg·h/mL
[3]; in the presence of tadalafil
  stability in plasma samples at room temperature: at least 26 h
  stability in plasma samples, freeze/thaw cycles: 5 freeze/thaw cycles
[4]
  biopharmaceutical classification system (BCS) class: 2
